In ChEMBL document CHEMBL3352255, “Tailor-made fluorescent trilobolide to study its biological relevance” (J Med Chem, 2014):
Activity calls are given as the source filed them. The calls are words filed in the database; no cut-off is given here.

Tests used:
MCF7 = assay: Cytotoxicity against human MCF7 cells after 24 hrs by WST-1 assay; type: functional, cell-based; settings: MCF7, 24 h
Summary of the method: (§1)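 Dark cytotoxicity (no light exposure) by WST-1 tetrazolium-to-formazan conversion reflecting metabolic activity; compounds tested at concentrations up to 50 μM for 24, 48 or 72 h; IC50 taken as concentration giving 50% inhibition of cell viability.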

U2OS [1] = assay: Cytotoxicity against human U2OS cells after 72 hrs by WST-1 assay; type: functional, cell-based; summary of the method: as §1
[2] = Cellular uptake in Endoplasmic reticulum of human U2OS cells at 1 uM after 1 hr by fluorescence microscopy; type: ADME, cell-based
Summary of the method: (§2)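 Live-cell fluorescence microscopy of cells exposed to Bodipy-labelled conjugates at 1 μM for 1 h. ER was co-stained with ER-Tracker Blue-White DPX (100 nM, 20 min) to check colocalisation. A Bodipy dye-only stain served as control.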

LNCaP = assay: Cellular uptake in human LNCAP cells at 1 uM after 20 mins by fluorescence microscopy; type: ADME, cell-based
Summary of the method: (§3)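 Uptake into living cells was followed by fluorescence microscopy at 10, 20 and 40 min and at 1, 3, 5 and 24 h. Green-emitting Bodipy conjugates were given at 1 μM. A Bodipy dye-only stain served as control for dye-driven localisation.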

HT-29 [3] = assay: Cytotoxicity against human HT-29 cells after 24 hrs by WST-1 assay; type: functional, cell-based; settings: HT-29, 24 h; summary of the method: as §1
[4] = Cellular uptake in human PC3 cells at 1 uM after 40 mins to 24 hrs by fluorescence microscopy; type: ADME, cell-based; settings: pc-3, 1 µM; summary of the method: as §3
HT-29 [5] = assay: Cytotoxicity against human HT-29 cells after 72 hrs by WST-1 assay; type: functional, cell-based; settings: HT-29, 72 h; summary of the method: as §1
[6] = Cytotoxicity against rat peritoneal cells assessed as reduction in cell viability at 40 uM after 24 hrs by WST-1 assay
[7] = Cytotoxicity against human MIAPaCa2 cells after 72 hrs by WST-1 assay; type: functional, cell-based; settings: MIA PaCa-2, 72 h; summary of the method: as §1
[8] = Cellular uptake in Endoplasmic reticulum of human HeLa cells at 1 uM after 1 hr by fluorescence microscopy; type: ADME, cell-based; summary of the method: as §2
[9] = Cytotoxicity against human PC3 cells after 24 hrs by WST-1 assay; type: functional, cell-based; settings: PC-3, 24 h; summary of the method: as §1
[10] = Cytotoxicity against rat peritoneal cells assessed as reduction in cell viability at 40 uM after 24 hrs by WST-1 assay; type: cell-based
Rattus norvegicus = species on record: Rattus norvegicus; assay: Induction of TNFalpha production in rat peritoneal cells at 10 uM after 24 hrs using by ELISA; type: functional, cell-based
Summary of the method: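 Rat peritoneal cells exposed to compounds at 10 μM for 24 h; secreted TNF-α quantified by ELISA; LPS (1000 pg·mL−1) and parent trilobolide (1 μM) as positive controls; mean ± SEM of two independent experiments, n = 4, compared with untreated cells.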

C2C12 [11] = assay: Cytotoxicity against mouse C2C12 cells after 48 hrs by WST-1 assay; type: functional, cell-based; settings: C2C12, 48 h; summary of the method: as §1
U2OS [12] = assay: Cellular uptake in human U2OS cells at 1 uM after 45 to 60 mins by fluorescence microscopy; type: ADME, cell-based; summary of the method: as §3
[13] = Cytotoxicity against human MIAPaCa2 cells after 24 hrs by WST-1 assay; type: functional, cell-based; settings: MIA PaCa-2, 24 h; summary of the method: as §1
[14] = Cellular uptake in HEK293T cells at 1 uM after 40 mins to 24 hrs by fluorescence microscopy; type: ADME, cell-based; settings: human, hek-293t; summary of the method: as §3
C2C12 [15] = assay: Cellular uptake in mouse C2C12 cells at 1 uM after 40 mins to 24 hrs by fluorescence microscopy; type: ADME, cell-based; settings: c2c12, 1 µM; summary of the method: as §3
A549 = assay: Cellular uptake in human A549 cells at 1 uM after 40 mins to 24 hrs by fluorescence microscopy; type: ADME, cell-based; settings: a549, 1 µM; summary of the method: as §3
HeLa = assay: Cellular uptake in human HeLa cells at 1 uM after 40 mins to 24 hrs by fluorescence microscopy; type: ADME, cell-based; summary of the method: as §3

| Compound | IC50 (MCF7) | IC50 (U2OS [1]) | Drug uptake [2] | Drug uptake (LNCaP) | IC50 (HT-29 [3]) | Drug uptake [4] | IC50 (HT-29 [5]) | Activity [6] | IC50 [7] | Drug uptake [8] | IC50 [9] | Activity [10] | Activity (Rattus norvegicus) | IC50 (C2C12 [11]) | Drug uptake (U2OS [12]) | IC50 [13] | Drug uptake [14] | Drug uptake (C2C12 [15]) | Drug uptake (A549) | Drug uptake (HeLa) |
| --- | --- | --- | --- | --- | --- | --- | --- | --- | --- | --- | --- | --- | --- | --- | --- | --- | --- | --- | --- | --- |
| C/C=C(/C)C(=O)O[C@@H]1C[C@H]2C(=C1C)[C@@H]1OC(=O)[C@@](C)(O)[C@@]1(O)[C@@H](OC(=O)CCOCCOCCOCCOCCn1cc(COc3ccc(C4=C5C=CC=[N+]5[B-](F)(F)n5cccc54)cc3)nn1)C[C@]2(C)OC(C)=O | 7.4 µM | 9.1 µM | Active | Active | > 50 µM | Active | > 50 µM | Non-toxic | 6.5 µM | Active | 2.5 µM | Non-toxic | Active | 6.5 µM | Not Active | > 50 µM |  |  |  |  |
| C/C=C(/C)C(=O)O[C@@H]1C[C@H]2C(=C1C)[C@@H]1OC(=O)[C@@](C)(O)[C@@]1(O)[C@@H](OC(=O)CCCCn1cc(COc3ccc(C4=C5C=CC=[N+]5[B-](F)(F)n5cccc54)cc3)nn1)C[C@]2(C)OC(C)=O | > 50 µM | 9.1 µM | Active | Active | > 50 µM | Active | > 50 µM |  | 38.3 µM | Active | 4.2 µM | 20% |  | 7.5 µM | Not Active | > 50 µM | Active | Active | Active | Active |
